Paper PMC2889672 (Biochemistry, 2010)

Assays:
S. pneumoniae UPPS [1] = target: T1, S. pneumoniae UPPS (Streptococcus pneumoniae serotype 4, UniProt Q97SR4); experiment: Biomol Green assay of UPPS activity; type: biochemical
T1 sequence (Q97SR4 1-252): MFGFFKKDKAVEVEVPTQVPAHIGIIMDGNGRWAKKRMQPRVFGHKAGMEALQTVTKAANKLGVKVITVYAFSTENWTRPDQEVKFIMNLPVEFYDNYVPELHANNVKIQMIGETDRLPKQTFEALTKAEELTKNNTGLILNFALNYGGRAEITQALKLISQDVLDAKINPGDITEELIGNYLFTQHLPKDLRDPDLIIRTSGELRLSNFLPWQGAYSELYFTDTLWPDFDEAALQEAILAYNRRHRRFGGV
Summary of the method: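 His-tagged S. pneumoniae UPPS expressed in E. coli BL21(DE3) and purified by Ni-NTA and size exclusion, then mixed 1:2 (w/v) with liposomes of total E. coli lipid extract. Released phosphate quantified with Biomol Green reagent.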

S. pneumoniae UPPS [2] = target: T1, S. pneumoniae UPPS; experiment: Photo-cross-linking with Photo-probe and mass spectrometry; type: binding; conditions: 30 μM UPPS, 30 μM Photo-probe, UV 350 nm 10 min
S. pneumoniae UPPS [3] = target: T1, S. pneumoniae UPPS; experiment: Protein fluorescence binding experiments; conditions: excitation 285 nm; 1 μM UPPS, 5 μM compound
Summary of the method: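 Intrinsic protein fluorescence: emission scanned 300−500 nm at excitation 285 nm. Buffer: 100 mM HEPES pH 7.3, 0.5 mM MgCl2, 50 mM KCl, 1.25% DMSO. Test compound (final 5 μM) preincubated 15 min with UPPS (final 1 μM) before adding FsPP (15 μM), IsPP (40 μM) or both. Spectra are averages of two scans.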

| IC50 (S. pneumoniae UPPS [1]) | binding to and modification of UPPS in the absence of substrate (S. pneumoniae UPPS [2]) | change of intrinsic fluorescence of S. pneumoniae UPPS upon addition of compound (S. pneumoniae UPPS [3]) | SMILES |
| --- | --- | --- | --- |
| 630 nM | bound to and modified UPPS |  | O=C(Nc1ccc(C(=O)c2ccccc2)cc1)C1=C(O)C(CCc2ccccc2)NC1=O (stereo not shown) [Photo-probe, N-(4-Benzoylphenyl)-4-hydroxy-2-oxo-5-phenethyl-2,5-dihydro-1H-pyrrole-3-carboxamide] |
| 450 nM |  | increased | CC1(Cc2ccccc2)NC(=O)C(C(=O)Nc2ccc(C3CCCCC3)cc2)=C1O (stereo not shown) [compound 1, 5-benzyl-4-hydroxy-5-methyl-2-oxo-2,5-dihydro-1H-pyrrole-3-carboxylic acid (4-cyclohexylphenyl)amide] |
